Laboratory results: ChEMBL document CHEMBL3124882, “Semi-synthesis of acylated triterpenes from olive-oil industry wastes for the development of anticancer and anti-HIV agents” (Eur J Med Chem, 2014)
One block for each compound: values may come before it. Calls of active or inactive are those of the source. The calls are words filed in the database; no cut-off is given here.

How the values were obtained:
Protease = Protease (Human immunodeficiency virus 1, UniProt Q9YQ12); test: Inhibition of HIV1 recombinant protease expressed in Escherichia coli using Abz-Ala-Arg-Val-Nle-Tyr(NO2)-Glu-Ala-Nle-NH2 as substrate by FRET assay
B16-F10 [1] = test: Induction of apoptosis in mouse B16F10 cells assessed as late apoptotic cells at IC50 after 72 hrs by annexin V-FITC/propidium iodide staining-based FACS analysis (reference value: 9.8 +/- 2.2%); assay type: functional
B16-F10 [2] = test: Induction of apoptosis in mouse B16F10 cells assessed as necrotic cells at 2 X IC50 after 72 hrs by annexin V-FITC/propidium iodide staining-based FACS analysis (reference value: 4.0 +/- 0.6%); assay type: functional
B16-F10 [3] = test: Induction of apoptosis in mouse B16F10 cells assessed as early apoptotic cells at IC50 after 72 hrs by annexin V-FITC/propidium iodide staining-based FACS analysis (reference value: 3.9 +/- 0.4%); assay type: functional
B16-F10 [4] = test: Induction of apoptosis in mouse B16F10 cells assessed as normal cells at IC50 after 72 hrs by annexin V-FITC/propidium iodide staining-based FACS analysis (reference value: 77.9 +/- 1.5%); assay type: functional
B16-F10 [5] = test: Cytotoxicity against mouse B16F10 cells after 72 hrs by MTT assay; assay type: functional, cell-based; conditions: B16-F10, 72 h
In short: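 B16F10 cells (DMEM, 2 mM glutamine, 10% heat-inactivated FCS, penicillin/streptomycin; subconfluent) seeded at 11·10^3 per well and exposed to 0–80 µg/mL for 72 h. Compounds were diluted from a 10 mg/mL stock in 50% DMSO/PBS. MTT 0.5 mg/mL for 2 h, formazan dissolved in DMSO, absorbance at 550 nm. Viability is relative to untreated controls; IC50 from four assays of six replicates, mean ± S.E.M.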

B16-F10 [6] = test: Induction of apoptosis in mouse B16F10 cells assessed as late apoptotic cells at 2 X IC50 after 72 hrs by annexin V-FITC/propidium iodide staining-based FACS analysis (reference value: 9.8 +/- 2.2%); assay type: functional
B16-F10 [7] = test: Induction of apoptosis in mouse B16F10 cells assessed as necrotic cells at IC50 after 72 hrs by annexin V-FITC/propidium iodide staining-based FACS analysis (reference value: 4.0 +/- 0.6%); assay type: functional
B16-F10 [8] = test: Induction of apoptosis in mouse B16F10 cells assessed as early apoptotic cells at 2 X IC50 after 72 hrs by annexin V-FITC/propidium iodide staining-based FACS analysis (reference value: 3.9 +/- 0.4%); assay type: functional
B16-F10 [9] = test: Induction of apoptosis in mouse B16F10 cells assessed as total apoptotic cells at 2 X IC50 after 72 hrs by annexin V-FITC/propidium iodide staining-based FACS analysis (reference value: 13.7 +/- 2.7%); assay type: functional
B16-F10 [10] = test: Induction of apoptosis in mouse B16F10 cells assessed as total apoptotic cells at IC50 after 72 hrs by annexin V-FITC/propidium iodide staining-based FACS analysis (reference value: 13.7 +/- 2.7%); assay type: functional
B16-F10 [11] = test: Induction of apoptosis in mouse B16F10 cells assessed as normal cells at 2 X IC50 after 72 hrs by annexin V-FITC/propidium iodide staining-based FACS analysis (reference value: 77.9 +/- 1.5%); assay type: functional
B16-F10 [12] = test: Induction of ROS generation in mouse B16F10 cells at IC50 to 2 X IC50 after 72 hrs by rhodamine123/propidium iodide staining-based FACS analysis; assay type: functional, cell-based
In short: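 B16F10 cells, 11·10^4 per well, treated 72 h at IC50 or 2×IC50, then given fresh medium with dihydrorhodamine 123 at a final 5 µg/mL for 30 min. Cells washed, resuspended in PBS and read by flow cytometry for Rh123 and PI fluorescence (excitation 500 nm, emission 536 nm). Rh123+ cells scored ROS-positive regardless of PI. Three experiments in duplicate, mean ± S.E.M.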

Protease, sequence (Q9YQ12 whole entry): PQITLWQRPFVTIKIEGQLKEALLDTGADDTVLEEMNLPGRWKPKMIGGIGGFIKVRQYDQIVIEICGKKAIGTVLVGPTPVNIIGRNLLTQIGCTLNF

IC50 (Protease): 15.6 µM
Compound: CC1(C)CC[C@]2(C(=O)OCc3ccccc3)CC[C@]3(C)C(=CC[C@@H]4[C@@]5(C)C[C@@H](OC(=O)CCC(=O)O)[C@H](O)C(C)(C)[C@@H]5CC[C@]43C)[C@@H]2C1

IC50 (Protease): 62.7 µM
Compound: CC1(C)CC[C@]2(C(=O)O)CC[C@]3(C)C(=CC[C@@H]4[C@@]5(C)C[C@@H](O)[C@H](O)C(C)(C)[C@@H]5CC[C@]43C)[C@@H]2C1 [MASLINIC ACID]
Activity (B16-F10 [1]): 54.2%
Activity (B16-F10 [2]): 2%
Activity (B16-F10 [3]): 20.8%
Activity (B16-F10 [4]): 10.9%
IC50 (B16-F10 [5]): 36.2 µM
Activity (B16-F10 [6]): 21%
Activity (B16-F10 [7]): 11.7%
Activity (B16-F10 [8]): 68.8%
Activity (B16-F10 [9]): 89.8%
Activity (B16-F10 [10]): 74.9%
Activity (B16-F10 [11]): 8.3%

IC50 (Protease): 0.31 µM
Compound: CC1(C)CC[C@]2(C(=O)O)CC[C@]3(C)C(=CC[C@@H]4[C@@]5(C)CC[C@H](OC(=O)c6ccccc6C(=O)O)C(C)(C)[C@@H]5CC[C@]43C)[C@@H]2C1

IC50 (Protease): 14.2 µM
Compound: CC1(C)CC[C@]2(C(=O)O)CC[C@]3(C)C(=CC[C@@H]4[C@@]5(C)C[C@@H](OC(=O)c6ccccc6C(=O)O)[C@H](O)C(C)(C)[C@@H]5CC[C@]43C)[C@@H]2C1

IC50 (Protease): 31.2 µM
Compound: CCCC(=O)O[C@@H]1C[C@]2(C)[C@H]3CC=C4[C@@H]5CC(C)(C)CC[C@]5(C(=O)O)CC[C@@]4(C)[C@]3(C)CC[C@H]2C(C)(C)[C@H]1OC(=O)CCC

Compound: CC(C)(CC(=O)O)CC(=O)O[C@@H]1C[C@]2(C)[C@H]3CC=C4[C@@H]5CC(C)(C)CC[C@]5(C(=O)OCc5ccccc5)CC[C@@]4(C)[C@]3(C)CC[C@H]2C(C)(C)[C@H]1O
Activity (B16-F10 [1]): 46.3%
Activity (B16-F10 [12]): Active
Activity (B16-F10 [2]): 5.6%
Activity (B16-F10 [3]): 16.5%
Activity (B16-F10 [4]): 35.4%
IC50 (B16-F10 [5]): 28.3 µM
Activity (B16-F10 [6]): 65.3%
Activity (B16-F10 [7]): 1.8%
Activity (B16-F10 [8]): 26.9%
Activity (B16-F10 [9]): 92.2%
Activity (B16-F10 [10]): 62.8%
Activity (B16-F10 [11]): 2.2%

IC50 (Protease): 14.3 µM
Compound: CC(C)(CC(=O)O)CC(=O)O[C@@H]1C[C@]2(C)[C@H]3CC=C4[C@@H]5CC(C)(C)CC[C@]5(C(=O)O)CC[C@@]4(C)[C@]3(C)CC[C@H]2C(C)(C)[C@H]1O

Compound: CC(C)(CC(=O)O)CC(=O)O[C@H]1CC[C@]2(C)[C@H]3CC=C4[C@@H]5CC(C)(C)CC[C@]5(C(=O)OCc5ccccc5)CC[C@@]4(C)[C@]3(C)CC[C@H]2C1(C)C
Activity (B16-F10 [1]): 42.6%
Activity (B16-F10 [12]): Active
Activity (B16-F10 [2]): 6.4%
Activity (B16-F10 [3]): 44%
Activity (B16-F10 [4]): 8.3%
IC50 (B16-F10 [5]): 14.2 µM
Activity (B16-F10 [6]): 36.1%
Activity (B16-F10 [7]): 5.3%
Activity (B16-F10 [8]): 52.8%
Activity (B16-F10 [9]): 88.8%
Activity (B16-F10 [10]): 86.5%
Activity (B16-F10 [11]): 4.9%

IC50 (Protease): 1.9 µM
Compound: CC1(C)CC[C@]2(C(=O)O)CC[C@]3(C)C(=CC[C@@H]4[C@@]5(C)C[C@@H](OC(=O)CCC(=O)O)[C@H](OC(=O)CCC(=O)O)C(C)(C)[C@@H]5CC[C@]43C)[C@@H]2C1

IC50 (Protease): 73 µM
Compound: CCCCCCCCCCCC(=O)O[C@@H]1C[C@]2(C)[C@H]3CC=C4[C@@H]5CC(C)(C)CC[C@]5(C(=O)OCc5ccccc5)CC[C@@]4(C)[C@]3(C)CC[C@H]2C(C)(C)[C@H]1OC(=O)CCCCCCCCCCC

IC50 (Protease): 5.2 µM
Compound: CC1(C)CC[C@]2(C(=O)OCc3ccccc3)CC[C@]3(C)C(=CC[C@@H]4[C@@]5(C)C[C@@H](OC(=O)CCC(=O)O)[C@H](OC(=O)CCC(=O)O)C(C)(C)[C@@H]5CC[C@]43C)[C@@H]2C1

IC50 (Protease): 150 µM
Compound: CCCCCC(=O)O[C@@H]1C[C@]2(C)[C@H]3CC=C4[C@@H]5CC(C)(C)CC[C@]5(C(=O)OCc5ccccc5)CC[C@@]4(C)[C@]3(C)CC[C@H]2C(C)(C)[C@H]1OC(=O)CCCCC
